What was measured:
[1] = target: T1, Adenosine 5'-monophosphoramidase HINT1 (Homo sapiens, UniProt P49773); experiment: Drug metabolism in human K562 cell lysate assessed as HINT-1-mediated compound formation by measuring retention time at 1 mM after 22 hrs by RP-HPLC analysis relative to control; assay type: ADME, cell-based; settings: k562, 22 h, 1000 µM
How it was run: (§1)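 K562 lysate from confluent cells, scraped and sonicated in PBS with protease inhibitors. Substrate 1 mM in 20 mM Na-HEPES pH 7.2, 0.5 mM MgCl2, with lysate protein, 22 h at 37 °C. Quenched on ice, heat-denatured, centrifuged. Supernatant analysed by C18 RP-HPLC (0–8% acetonitrile in 0.1 M TEAB pH 7.4, 20 min) at 260 nm. Peaks integrated; products identified by co-injection; mean ± SE, at least duplicate.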

[2] = target: T1, Adenosine 5'-monophosphoramidase HINT1; experiment: Drug level in human K562 cell lysate treated with 1 mM gemcitabine 5'-phosphoramidate assessed as HINT-1-mediated compound formation after 22 hrs by RP-HPLC analysis relative to control; assay type: ADME, cell-based; settings: k562, 22 h; how it was run: as §1
[3] = target: T1, Adenosine 5'-monophosphoramidase HINT1; experiment: Drug metabolism in human K562 cell lysate assessed as HINT-1-mediated compound dephosphorylation at 1 mM after 22 hrs by RP-HPLC analysis relative to control; assay type: ADME, cell-based; settings: k562, 22 h, 1000 µM; how it was run: as §1
[4] = target: T1, Adenosine 5'-monophosphoramidase HINT1; experiment: Drug metabolism in human K562 cell lysate assessed as HINT-1-mediated gemcitabine 5'-monophosphate formation at 1 mM after 22 hrs by RP-HPLC analysis relative to control; assay type: ADME, cell-based; settings: k562, 22 h, 1000 µM; how it was run: as §1
[5] = target: T2, Adenosine 5'-monophosphoramidase HINT1 (Oryctolagus cuniculus, UniProt P80912); experiment: Drug metabolism assessed as recombinant rabbit HINT1-mediated hydrolysis of NH2-pdFdC to pdFdC per ug protein at 1 mM by RP-HPLC analysis; assay type: ADME; settings: 1000 µM
[6] = target: T2, Adenosine 5'-monophosphoramidase HINT1; experiment: Drug metabolism assessed as recombinant rabbit HINT1-mediated hydrolysis of NH2-pdFdC to pdFdC per ug protein at 0.2 mM by RP-HPLC analysis; assay type: ADME; settings: 200 µM
How it was run: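 Recombinant Hint-1 expressed in E. coli BL21 from pSGA02-HINT, purified by AMP-agarose affinity; hydrolysis of NH2-pdFdC to pdFdC at 0.2 mM substrate, activity expressed per µg protein; products followed by RP-HPLC on C18 column with acetonitrile gradient in 0.1 M triethylammonium bicarbonate, pH 7.4, peak areas integrated.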

[7] = target: T1, Adenosine 5'-monophosphoramidase HINT1; experiment: Drug metabolism in human K562 cell lysate assessed as HINT-1-mediated gemcitabine formation at 1 mM after 22 hrs by RP-HPLC analysis relative to control; assay type: ADME, cell-based; settings: k562, 22 h, 1000 µM; how it was run: as §1

T1 sequence (P49773 whole entry): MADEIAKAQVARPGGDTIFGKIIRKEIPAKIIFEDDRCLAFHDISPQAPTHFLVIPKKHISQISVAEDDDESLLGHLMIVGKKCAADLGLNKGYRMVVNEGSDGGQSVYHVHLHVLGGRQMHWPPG
T2 sequence (P80912 whole entry): as the sequence (P49773 whole entry) above, with R37Q, V65A, D69A, N91K, H122N counted along it

Retention_time [1] [min] | Drug metabolism [2] | Drug metabolism [3] | Drug metabolism [4] | Drug metabolism [5] [nmol/min/µg] | Drug metabolism [6] [nmol/min/µg] | Drug metabolism [7] | Structure (SMILES)
11.1 | metabolite_detected | metabolite_detected | – | – | – | – | Nc1ccn([C@@H]2O[C@H](COP(=O)(O)O)[C@@H](O)C2(F)F)c(=O)n1
10.6 | – | – | metabolite_detected | 1.88 | 0.88 | metabolite_detected | Nc1ccn([C@@H]2O[C@H](COP(N)(=O)O)[C@@H](O)C2(F)F)c(=O)n1

From ChEMBL document CHEMBL3232882, “N-Acyl-phosphoramidates as potential novel form of gemcitabine prodrugs” (Bioorg Med Chem, 2014)
